Data as given in ChEMBL document CHEMBL1806437, “Design, synthesis and antileishmanial in vitro activity of new series of chalcones-like compounds: a molecular hybridization approach” (Bioorg Med Chem, 2011).
pIC50: −log10 of the molar value.

Legend:
Leishmania amazonensis = assay: Antileishmanial activity against Leishmania amazonensis MHOM/IFLA/BR/67/PH8 promastigotes after 72 hrs by cell counting using Neubauer chamber; format: functional, organism-based; details: MHOM/IFLA/BR/67/PH8, 72 h
In short: (§1)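 Log-phase promastigotes seeded at 1 × 10⁶ parasites/mL in Schneider's Drosophila medium with 20% FBS, streptomycin and penicillin (100 U/mL), 26 °C, with or without a range of compound concentrations; Glucantime and amphotericin B as reference controls. At 72 h cells fixed in citric acid/NaCl/formalin isotonic solution and counted microscopically; IC50/72 h by probit regression.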

Leishmania chagasi = assay: Antileishmanial activity against Leishmania chagasi MCAN/BR/99/JP15 promastigotes after 72 hrs by cell counting using Neubauer chamber; format: functional, organism-based; details: MCAN/BR/99/JP15, 72 h; in short: as §1

Row | pIC50 (Leishmania amazonensis) | pIC50 (Leishmania chagasi) | SMILES
1 | 5.12 | 4.99 | C=C(C(=O)Oc1ccccc1C(=O)OC)C(O)c1ccccc1[N+](=O)[O-] (configuration not stated)
2 | 4.64 | 4.39 | C=C(C(=O)Oc1ccccc1C(=O)OC)C(O)c1cccc([N+](=O)[O-])c1 (configuration not stated)
3 | 4.95 | 4.24 | C=C(C(=O)Oc1ccccc1C(=O)OC)C(O)c1ccc([N+](=O)[O-])cc1 (configuration not stated)
4 | 4.62 | 4.48 | C=C(C(=O)Oc1ccccc1C(=O)OC)C(O)c1ccncc1 (configuration not stated)
5 | 4.51 | 4.41 | C=C(C(=O)Oc1ccccc1C(=O)OC)C(O)c1cccnc1 (configuration not stated)
6 | 4.66 | 4.37 | C=C(C(=O)Oc1ccccc1C(=O)OC)C(O)c1ccc(Br)cc1 (configuration not stated)
7 | 5.05 | 4.38 | C=C(C(=O)Oc1ccccc1C(=O)OC)C(O)c1ccc2ccccc2c1 (configuration not stated)
8 | 4.65 | 4.31 | C=C(CCC(=O)Oc1ccccc1C(=O)OC)C(=O)Oc1ccccc1C(=O)OC
9 | 6.92 | 6.16 | C[C@@H]1[C@H](O)[C@@H](C)/C=C/C=C/C=C/C=C/C=C/C=C/C=C/[C@H](O[C@@H]2O[C@H](C)[C@@H](O)[C@H](N)[C@@H]2O)C[C@@H]2O[C@](O)(C[C@@H](O)C[C@@H](O)[C@H](O)CC[C@@H](O)C[C@@H](O)CC(=O)O[C@H]1C)C[C@H](O)[C@H]2C(=O)O [AMPHOTERICIN B]
10 | 3.96 | 3.93 | C=CC(=O)Oc1ccccc1C(=O)OC [METHYL SALICYLATE ACRYLIC ESTER]
11 | 3.64 | 3.58 | COC(=O)c1ccccc1O [METHYL SALICYLATE]
